According to ChEMBL document CHEMBL1152122, “New lithocholic and chenodeoxycholic piperazinylcarboxamides with antiproliferative and pro-apoptotic effects on human cancer cell lines” (2008):
Active and inactive are the calls of the source. The rule behind the calls is not given here.

Key:
GBM [1] = assay: Cytotoxicity against human GBM cells at 50 uM after 24 hrs by neutral red uptake assay; type: functional, cell-based
Procedure, shortened: (§1)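 After 24 h, a single 50 µM dose was given for 24 or 48 h, with DMSO controls. Neutral red uptake for 3 h at 50 µg/mL final, with read-out at OD 570 nm. Viability expressed as % of untreated cells, four wells per line.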

HCT-116 [2] = assay: Cytotoxicity against human HCT116 cells at 50 uM after 24 hrs by neutral red uptake assay; type: functional, cell-based; procedure, shortened: as §1
KMS-11 [3] = assay: Cytotoxicity against human KMS11 cells at 50 uM after 24 hrs by neutral red uptake assay; type: functional, cell-based; procedure, shortened: as §1
GBM [4] = assay: Cytotoxicity against human GBM cells at 50 uM after 48 hrs by neutral red uptake assay; type: functional, cell-based; procedure, shortened: as §1
HCT-116 [5] = assay: Cytotoxicity against human HCT116 cells at 50 uM after 48 hrs by neutral red uptake assay; type: functional, cell-based; procedure, shortened: as §1
KMS-11 [6] = assay: Cytotoxicity against human KMS11 cells at 50 uM after 48 hrs by neutral red uptake assay; type: functional, cell-based; procedure, shortened: as §1
HCT-116 [7] = assay: Cytotoxicity against human HCT116 cells after 24 hrs by neutral red uptake assay; type: functional; conditions: HCT-116, 24 h, read-out: LD50 (the source's name)
Procedure, shortened: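 Compounds added after 24 h for a 24 h dose-response, with DMSO vehicle controls. Neutral red 50 µg/mL final for 3 h, then fixation, acid-ethanol extraction and OD at 570 nm. LD50 taken from curves; mean ± standard error of ≥3 experiments.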

KMS-11 [8] = assay: Cytotoxicity against human KMS11 cells assessed as [3H]thymidine incorporation at 20 uM after 24 hrs; type: functional, cell-based
Procedure, shortened: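 KMS-11 (multiple myeloma plasma-cell line) in RPMI 1640 with 5% FCS, seeded at 500,000 cells/well in triplicate at 37 °C, 5% CO2. After 24 h, drug or vehicle added in fresh medium. After 24 h, pulsed with 1 μCi/well [3H]thymidine. Cells trypsin/EDTA-detached, harvested onto glass filters, counted by scintillation. Output as % of untreated cells; three independent experiments.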

GBM [9] = assay: Cytotoxicity against human GBM cells assessed as morphological changes at 12 uM after 24 hrs by neutral red uptake assay; type: functional, cell-based
Procedure, shortened: (§2)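 Cells in RPMI 1640 with 10% FCS (GBM primary culture, HCT-116) or 5% FCS (KMS-11), 2 mM glutamine, antibiotics, used at 70–80% confluency. Morphology examined alongside neutral red uptake viability.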

HCT-116 [10] = assay: Cytotoxicity against human HCT116 cells assessed as morphological changes at 12 uM after 24 hrs by neutral red uptake assay; type: functional, cell-based; procedure, shortened: as §2
KMS-11 [11] = assay: Cytotoxicity against human KMS11 cells assessed as morphological changes at 12 uM after 24 hrs by neutral red uptake assay; type: functional, cell-based; procedure, shortened: as §2
KMS-11 [12] = assay: Induction of apoptosis in human KMS11 cells at 10 uM after 24 hrs by PC5-labeled Apo2.7 antibody based flow cytometry; type: functional
Procedure, shortened: (§3)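 KMS-11 cells treated 24 h at the stated concentrations, then stained with the phycoerythrin-labeled APO2.7 antibody kit, which detects mitochondrial 7A6 antigen. Analysed by flow cytometry and reported as % APO2.7-positive cells.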

KMS-11 [13] = assay: Induction of apoptosis in human KMS11 cells at 40 uM after 24 hrs by PC5-labeled Apo2.7 antibody based flow cytometry; type: functional; procedure, shortened: as §3
KMS-11 [14] = assay: Induction of apoptosis in human KMS11 cells after 24 hrs by PC5-labeled Apo2.7 antibody based flow cytometry; type: functional, cell-based; procedure, shortened: as §3
KMS-11 [15] = assay: Induction of apoptosis in human KMS11 cells assessed as Cleavage of Mcl-1 after 24 hrs by Western blotting; type: functional, cell-based
Procedure, shortened: (§4)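 KMS-11 cells treated 24 h. 5×10^6 cells lysed 40 min on ice (10 mM Tris pH 7.6, 150 mM NaCl, 5 mM EDTA, 1% Triton X-100, PMSF, aprotinin), cleared at 10,000 g. Equal BCA-quantified protein run on reducing SDS-PAGE and transferred to PVDF. Primary antibodies (PARP-1, Mcl-1, IκBα, phospho-IκBα) overnight at 4 °C, then HRP secondary 30 min, chemiluminescent detection.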

KMS-11 [16] = assay: Induction of apoptosis in human KMS11 cells assessed as Cleavage of PARP-1 after 24 hrs by Western blotting; type: functional, cell-based; procedure, shortened: as §4
KMS-11 [17] = assay: Induction of apoptosis in human KMS11 cells assessed as hyperphosphorylation of IkappaB after 24 hrs by Western blotting; type: functional, cell-based; procedure, shortened: as §4
KMS-11 [18] = assay: Induction of apoptosis in human KMS11 cells assessed as fragmentation of nuclei at 10 uM after 24 hrs […]; type: functional
KMS-11 [19] = assay: Induction of apoptosis in human KMS11 cells assessed as fragmentation of nuclei at 20 uM after 24 hrs […]; type: functional
KMS-11 [20] = assay: Induction of apoptosis in human KMS11 cells assessed as DNA fragmentation at 5 uM after 24 hrs by Hoechst staining; type: functional, cell-based
Procedure, shortened: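 KMS-11 cells on glass coverslips fixed in 2% formaldehyde 10 min and stained with Hoechst 33342 (1 µg/mL in PBS, 5 min). Nuclei viewed by epifluorescence microscopy under 350 nm excitation.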

SMILES: c1cnc(N2CCNCC2)nc1
- Activity (GBM [1]): inactive
- Activity (HCT-116 [2]): inactive
- Activity (KMS-11 [3]): inactive
- Activity (GBM [4]): inactive
- Activity (HCT-116 [5]): inactive
- Activity (KMS-11 [6]): inactive

SMILES: c1ccc(N2CCNCC2)nc1
- Activity (GBM [1]): inactive
- Activity (HCT-116 [2]): inactive
- Activity (KMS-11 [3]): inactive
- Activity (GBM [4]): inactive
- Activity (HCT-116 [5]): inactive
- Activity (KMS-11 [6]): inactive

SMILES: C[C@H](CCC(=O)N1CCN(c2ncccn2)CC1)[C@H]1CC[C@H]2[C@@H]3[C@H](O)C[C@@H]4C[C@H](O)CC[C@]4(C)[C@H]3CC[C@]12C
- CC50 (HCT-116 [7]): 30 µM

SMILES: C[C@H](CCC(=O)N1CCN(c2ccccn2)CC1)[C@H]1CC[C@H]2[C@@H]3[C@H](O)C[C@@H]4C[C@H](O)CC[C@]4(C)[C@H]3CC[C@]12C
- Activity (GBM [1]): inactive
- CC50 (HCT-116 [7]): > 50 µM
- Activity (HCT-116 [2]): inactive
- Activity (KMS-11 [3]): inactive
- Activity (GBM [4]): inactive
- Activity (HCT-116 [5]): inactive
- Activity (KMS-11 [6]): inactive

SMILES: C[C@H](CCC(=O)N1CCN(C/C=C/c2ccccc2)CC1)[C@H]1CC[C@H]2[C@@H]3CC[C@@H]4C[C@H](O)CC[C@]4(C)[C@H]3CC[C@]12C
- Activity (GBM [1]): inactive
- CC50 (HCT-116 [7]): > 50 µM
- Activity (HCT-116 [2]): inactive
- Activity (KMS-11 [3]): inactive
- Activity (GBM [4]): inactive
- Activity (HCT-116 [5]): inactive
- Activity (KMS-11 [6]): inactive

SMILES: C[C@H](CCC(=O)O)[C@H]1CC[C@H]2[C@@H]3CC[C@@H]4C[C@H](O)CC[C@]4(C)[C@H]3CC[C@]12C [LITHOCHOLIC ACID]
- Activity (GBM [1]): inactive
- CC50 (HCT-116 [7]): > 50 µM
- Activity (HCT-116 [2]): inactive
- Activity (KMS-11 [3]): inactive
- Activity (GBM [4]): inactive
- Activity (HCT-116 [5]): inactive
- Activity (KMS-11 [6]): inactive

SMILES: C[C@H](CCC(=O)N1CCN(c2ccccn2)CC1)[C@H]1CC[C@H]2[C@@H]3CC[C@@H]4C[C@H](O)CC[C@]4(C)[C@H]3CC[C@]12C
- CC50 (HCT-116 [7]): 50 µM

SMILES: C[C@H](CCC(=O)N1CCN(C/C=C/c2ccccc2)CC1)[C@H]1CC[C@H]2[C@@H]3[C@H](O)C[C@@H]4C[C@H](O)CC[C@]4(C)[C@H]3CC[C@]12C
- Activity (GBM [1]): Active
- CC50 (HCT-116 [7]): 18.5 µM
- Activity (HCT-116 [2]): Active
- Activity (KMS-11 [3]): Active
- Activity (KMS-11 [8]): Active
- Activity (GBM [9]): Active
- Activity (HCT-116 [10]): Active
- Activity (KMS-11 [11]): Active
- Activity (KMS-11 [12]): 37%
- Activity (KMS-11 [13]): 86%
- Activity (KMS-11 [14]): Dose-dependent effect
- Activity (KMS-11 [15]): Active
- Activity (KMS-11 [16]): Active
- Activity (KMS-11 [17]): Active
- Activity (KMS-11 [18]): 5%
- Activity (KMS-11 [19]): 61%
- Activity (KMS-11 [20]): Active

SMILES: C(=C\c1ccccc1)/CN1CCNCC1
- Activity (GBM [1]): inactive
- Activity (HCT-116 [2]): inactive
- Activity (KMS-11 [3]): inactive
- Activity (GBM [4]): inactive
- Activity (HCT-116 [5]): inactive
- Activity (KMS-11 [6]): inactive

SMILES: C[C@H](CCC(=O)N1CCN(c2ncccn2)CC1)[C@H]1CC[C@H]2[C@@H]3CC[C@@H]4C[C@H](O)CC[C@]4(C)[C@H]3CC[C@]12C
- CC50 (HCT-116 [7]): 50 µM

SMILES: C[C@H](CCC(=O)O)[C@H]1CC[C@H]2[C@@H]3[C@H](O)C[C@@H]4C[C@H](O)CC[C@]4(C)[C@H]3CC[C@]12C [CHENODIOL]
- Activity (GBM [1]): inactive
- CC50 (HCT-116 [7]): > 50 µM
- Activity (HCT-116 [2]): inactive
- Activity (KMS-11 [3]): inactive
- Activity (GBM [4]): inactive
- Activity (HCT-116 [5]): inactive
- Activity (KMS-11 [6]): inactive
